Measurements from PMC4257570 (Basic & Clinical Pharmacology & Toxicology, 2014).
Where “and” joins values, the source holds several entries; their conditions need not be identical. Identical values can stand only once.

Key:
[1] = Population pharmacokinetic analysis; type: in vivo, human
In short: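 Oral doses were 2.5–75 mg single and 2.5–60 mg/day multiple; only vortioxetine-alone data from interaction studies were used. Models were two-compartment with lag time and first-order absorption and elimination (one- and three-compartment also tested). Covariates, including CYP genotype-inferred metaboliser status, were added forward then deleted backward. Bootstrap gave 95% CIs.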

[2] = cited from earlier work
[3] = cited from earlier work; remark: listed apart in the source
[4] = no reference given; cited from earlier work
[5] = ref unpublished data; cited from earlier work
[6] = non-compartmental analysis, healthy young subjects

Br.Cc1ccc(Sc2ccccc2N2CCNCC2)c(C)c1 [vortioxetine, 1-[2-(2,4-dimethyl-phenylsulfanyl)-phenyl]-piperazine hydrobromide]
CL/F of CYP2C19 EMs relative to PMs ([1]; CYP2C19 EM vs PM): 1.4 times
Oral clearance (CL/F), estimate ([1]; CYP2D6-inferred extensive metabolisers (EM), final model): 34.1 L/h
Oral clearance (CL/F), estimate ([1]; CYP2D6-inferred intermediate metabolisers (IM), final model): 26.6 L/h
Oral clearance (CL/F), estimate ([1]; CYP2D6-inferred poor metabolisers (PM), final model): 18.1 L/h
Oral clearance (CL/F), estimate ([1]; CYP2D6-inferred ultra metabolisers (UM), final model): 52.9 L/h
CL/F of CYP2D6 extensive metabolisers relative to poor metabolisers ([1]; CYP2D6 EM vs PM): 1.9 times
Oral clearance (CL/F), population mean ([1]; all healthy subjects, oral dosing, from the base model): 32.7 L/h and 33 L/h
Absorption rate constant (ka), estimate ([1]; final model): 0.142 h⁻¹
Interindividual variability (IIV) of CL/F ([1]; final model): 42%
Interindividual variability (IIV) of V2/F ([1]; final model): 31%
Interindividual variability (IIV) of ka ([1]; final model): 51%
Lag-time (ALAG), estimate ([1]; final model): 0.781 h
Volume of distribution, peripheral comp (V3/F), estimate ([1]; final model): 661 L
Age on CL/F ([1]; final model, covariate effect): 0.277 L/hr/yr
Height on V2/F ([1]; final model, covariate effect): 17.4 L/cm
half-life ([1]; human, plasma, im, Estimated mean t1/2, CYP2D6-inferred metabolic status IM): 73 h
Vd/F ([1]; human, plasma, oral): 1970 L
half-life ([1]; human, plasma, oral, Estimated mean t1/2, CYP2D6-inferred metabolic status EM): 60 h
half-life ([1]; human, plasma, oral, Estimated mean t1/2, CYP2D6-inferred metabolic status PM): 104 h
half-life ([1]; human, plasma, oral, Estimated mean t1/2, CYP2D6-inferred metabolic status UM): 42 h
V2/F, population mean ([1]; men, sex as only covariate): 1940 L
Sum of the central and peripheral volumes of distribution (V2/F + V3/F) ([1]; population mean, oral administration): 2600 L
Higher exposure in a subject compared with the population mean ([1]; subject vs population mean of 44 years): ≤ 40%
CL/F, population mean ([1]; women, sex as only covariate): 30 L/h
V2/F, population mean ([1]; women, sex as only covariate): 1810 L
Absolute bioavailability for oral administration [2]: 75%
Clearance (oral clearance) [2, 6]: 47 L/h
Elimination half-life [2, 6]: 57 h
Change of CL/F of vortioxetine when co-administered with bupropion ([3]; bupropion (CYP2D6 inhibitor)): reduced approximately by half
Increase of vortioxetine exposure with co-administration of bupropion ([3]; bupropion (CYP2D6 inhibitor)): approximately 2 fold
Decrease of AUC of vortioxetine with co-administration of rifampicin ([3]; rifampicin (broad CYP inducer)): 72%
Effect of co-administration of omeprazole on vortioxetine steady-state exposure ([3]; single dose of omeprazole (CYP2C19 inhibitor)): no effects
Renal clearance [4]: negligible

Cc1cc(C(=O)O)ccc1Sc1ccccc1N1CCNCC1 [Lu AA34443, 3-methyl-4-(2-piperazine-1-yl-phenylsulfanyl)-benzoic acid]
Crossing of the blood–brain barrier [5]: incapable of crossing the blood–brain barrier
